# Measured values taken from paper PMC3970846 (Toxicology and applied pharmacology, 2013).
# How the values were obtained:
# 2B35v1 [1] = target: T1, 2B35v1 (Neotoma lepida, UniProt J7EVA5); assay: 7-BR O-debenzylation, reconstituted system; assay type: biochemical; settings: substrate 7-BR; enzyme 2B35v1
# T1 sequence (J7EVA5 22-491): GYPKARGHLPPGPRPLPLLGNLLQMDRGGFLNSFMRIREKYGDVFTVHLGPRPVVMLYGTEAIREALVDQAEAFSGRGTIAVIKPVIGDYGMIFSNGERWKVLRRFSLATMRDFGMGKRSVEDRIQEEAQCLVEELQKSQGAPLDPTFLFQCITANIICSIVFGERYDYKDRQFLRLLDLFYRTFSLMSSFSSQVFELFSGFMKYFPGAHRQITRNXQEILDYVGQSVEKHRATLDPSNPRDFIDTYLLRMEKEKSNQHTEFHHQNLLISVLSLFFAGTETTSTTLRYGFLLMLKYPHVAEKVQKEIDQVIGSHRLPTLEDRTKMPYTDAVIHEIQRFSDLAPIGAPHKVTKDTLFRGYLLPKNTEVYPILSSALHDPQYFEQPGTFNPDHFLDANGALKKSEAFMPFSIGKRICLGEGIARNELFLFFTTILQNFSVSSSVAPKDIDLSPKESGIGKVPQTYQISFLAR
# Summary of the method: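 Same His4-tagged enzyme and purification, and same reconstituted system (P450:rat reductase:rat b5 1:4:2). 7-BR 0–10 μM in 50 mM HEPES pH 7.4, 15 mM MgCl2. NADPH 1 mM final started the reaction, 10 min at 37 °C, then methanol quench. Resorufin read at ex 550/em 580 nm, calibrated daily with 0–2 μM resorufin. Steady-state parameters from Michaelis-Menten regression.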
# 2B36v1 [2] = target: T2, 2B36v1 (Neotoma lepida, UniProt J7EWE5); assay: 7-BR O-debenzylation, reconstituted system; assay type: biochemical
# 2B37v2 V114I [3] = target: T3, 2B37v2 V114I (Neotoma lepida, UniProt J9JD75, V114I, form not given); assay: 7-BR O-debenzylation, reconstituted system; assay type: biochemical; settings: enzyme 2B37v2 V114I
# 2B37v1 [4] = target: T4, 2B37v1 (Neotoma lepida, UniProt J7EWE1); assay: 7-BR O-debenzylation, reconstituted system; assay type: biochemical; settings: enzyme 2B37v1
# [5] = Solubility limit in aqueous solutions; assay type: physicochemical
# 2B37v2 [6] = target: T5, 2B37v2 (Neotoma lepida, UniProt J9JD75); assay: 7-BR O-debenzylation, reconstituted system; assay type: biochemical; settings: enzyme 2B37v2
# 2B37v2 R262K [7] = target: T6, 2B37v2 R262K (Neotoma lepida, UniProt J9JD75, R262K, form not given); assay: 7-BR O-debenzylation, reconstituted system; assay type: biochemical; settings: enzyme 2B37v2 R262K
# 2B37v2 V480L [8] = target: T7, 2B37v2 V480L (Neotoma lepida, UniProt J9JD75, V480L, form not given); assay: 7-BR O-debenzylation, reconstituted system; assay type: biochemical; settings: enzyme 2B37v2 V480L
# 2B37v1 K262R [9] = target: T8, 2B37v1 K262R (Neotoma lepida, UniProt J7EWE1, K262R, form not given); assay: 7-BR O-debenzylation, reconstituted system; assay type: biochemical; settings: enzyme 2B37v1 K262R
# rat 2B1 [10] = target: rat 2B1 (Rattus norvegicus, UniProt P00176, E2A/G22K/H23K/K25S/N29K/P24T/R27K); assay: 7-BR O-debenzylation, reconstituted system; assay type: biochemical; settings: enzyme 2B1
# 2B37v2 R262K [11] = target: T6, 2B37v2 R262K; assay: 7-EFC O-deethylation, reconstituted system; assay type: biochemical
# 2B36v1 [12] = target: T2, 2B36v1; assay: 7-EFC O-deethylation, reconstituted system; assay type: biochemical; settings: enzyme 2B36v1
# 2B37v2 [13] = target: T5, 2B37v2; assay: 7-EFC O-deethylation, reconstituted system; assay type: biochemical
# 2B35v1 [14] = target: T1, 2B35v1; assay: 7-EFC O-deethylation, reconstituted system; assay type: biochemical; settings: substrate 7-EFC; enzyme 2B35v1
# Summary of the method: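 Enzyme with C-terminal His4 tag, expressed in TOPP3 cells and purified on Ni-NTA then CM-Sepharose. Reconstituted with rat NADPH-P450 reductase and rat cytochrome b5 (P450:reductase:b5 1:4:2). 7-EFC 0–150 μM in 50 mM HEPES pH 7.4, 15 mM MgCl2. Started with 1 mM NADPH, 10 min at 37 °C, quenched with ice-cold acetonitrile, diluted into 0.1 M Tris pH 9.0. 7-HFC read at ex 410/em 510 nm, calibrated daily with 0–2 μM HFC. Michaelis-Menten fit.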
# 2B37v1 K262R [15] = target: T8, 2B37v1 K262R; assay: 7-EFC O-deethylation, reconstituted system; assay type: biochemical
# 2B37v2 V114I [16] = target: T3, 2B37v2 V114I; assay: 7-EFC O-deethylation, reconstituted system; assay type: biochemical; settings: enzyme 2B37v2 V114I
# 2B37v2 V480L [17] = target: T7, 2B37v2 V480L; assay: 7-EFC O-deethylation, reconstituted system; assay type: biochemical; settings: enzyme 2B37v2 V480L
# 2B37v1 [18] = target: T4, 2B37v1; assay: 7-EFC O-deethylation, reconstituted system; assay type: biochemical
# 2B37v2 V114I/V480L = 2B37v2 V114I/V480L (Neotoma lepida, UniProt J9JD75, V114I/V480L, form not given); assay: 7-EFC O-deethylation, reconstituted system; assay type: biochemical; settings: enzyme 2B37v2 V114I/V480L
# human 2B6 = settings: ref Talakad et al., 2009; cited from earlier work
# 2B37v1 [19] = target: T4, 2B37v1; settings: read-out: (+)-α-pinene spectral binding KS; enzyme 2B37v1; 25 °C
# 2B36v1 [20] = target: T2, 2B36v1; settings: read-out: (+)-α-pinene spectral binding KS; enzyme 2B36v1; 25 °C
# [21] = ref Sridhar et al., 2012; cited from earlier work
# 2B37v2 [22] = target: T5, 2B37v2; settings: read-out: (+)-α-pinene spectral binding KS; enzyme 2B37v2; 25 °C
# 2B35v1 [23] = target: T1, 2B35v1; settings: read-out: (+)-α-pinene spectral binding KS; enzyme 2B35v1; 25 °C
# rat 2B1 [24] = target: T9, rat 2B1 (Rattus norvegicus, UniProt P00176, E2A/G22K/H23K/K25S/N29K/P24T/R27K); assay type: binding
# T9 sequence (P00176 with tags, fused parts or gaps limits assumed): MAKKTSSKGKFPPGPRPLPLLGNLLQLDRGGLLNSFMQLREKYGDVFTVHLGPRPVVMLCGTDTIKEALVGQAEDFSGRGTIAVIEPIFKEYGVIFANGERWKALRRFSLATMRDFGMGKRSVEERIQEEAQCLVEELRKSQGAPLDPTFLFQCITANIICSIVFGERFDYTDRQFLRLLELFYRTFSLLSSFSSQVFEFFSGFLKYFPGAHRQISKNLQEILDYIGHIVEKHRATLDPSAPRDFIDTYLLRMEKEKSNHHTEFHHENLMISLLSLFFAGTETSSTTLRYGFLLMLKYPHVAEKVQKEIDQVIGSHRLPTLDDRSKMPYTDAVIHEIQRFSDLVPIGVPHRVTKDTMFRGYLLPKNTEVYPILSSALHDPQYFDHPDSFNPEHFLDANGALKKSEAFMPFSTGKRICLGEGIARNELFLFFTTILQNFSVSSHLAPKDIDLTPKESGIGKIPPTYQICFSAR
# [25] = system: CCOc1ccc2c(C(F)(F)F)cc(=O)oc2c1; assay: 7-EFC O-deethylation, reconstituted system; assay type: biochemical, rat; settings: other: enzyme 2B1; 37.0 °C
# [26] = read-out: 7-BR O-debenzylation KM
# [27] = read-out: 7-EFC O-deethylation KM
compound,measurement,setting,value
"O=c1ccc2nc3ccc(OCc4ccccc4)cc3oc-2c1 [7-BR, 7-benzyloxyresorufin]",O-dealkylation products,2B35v1 [1],not detected
same,efficiency for 7-BR O-debenzylation relative to 2B1,2B36v1 [2]; 2B36v1 as fraction of 2B1,1/40
same,7-BR O-debenzylation kcat,2B36v1 [2]; enzyme 2B36v1,0.10 ± 0.03 min^−^1
same,Km,"2B36v1 [2]; read-out: 7-BR O-debenzylation KM, enzyme 2B36v1",1.7 ± 0.3 µM
same,7-BR O-debenzylation kcat,2B37v2 V114I [3],0.13 ± 0.01 min^−^1
same,Km,2B37v2 V114I [3]; [26],5.7 ± 1 µM
same,7-BR O-debenzylation kcat,2B37v1 [4],0.16 ± 0.04 min^−^1
same,Km,2B37v1 [4]; [26],7.2 ± 0.6 µM
same,solubility,[5],~10 µM
same,7-BR O-debenzylation kcat,2B37v2 [6],0.25 ± 0.06 min^−^1
same,Km,2B37v2 [6]; [26],9.5 ± 0.5 µM
same,7-BR O-debenzylation kcat,2B37v2 R262K [7],0.18 ± 0.05 min^−^1
same,Km,2B37v2 R262K [7]; [26],9.2 ± 0.7 µM
same,7-BR O-debenzylation kcat,2B37v2 V480L [8],0.47 ± 0.08 min^−^1
same,Km,2B37v2 V480L [8]; [26],4.5 ± 0.7 µM
same,7-BR O-debenzylation kcat,2B37v1 K262R [9],0.15 ± 0.07 min^−^1
same,Km,2B37v1 K262R [9]; [26],8.1 ± 0.7 µM
same,7-BR O-debenzylation kcat,rat 2B1 [10],~ 4.5 min^−^1
"CCOc1ccc2c(C(F)(F)F)cc(=O)oc2c1 [7-EFC, 7-ethoxy-4-(trifluoromethyl)coumarin]",decrease in 7-EFC catalytic efficiency,2B37v2 R262K [11]; 2B37v2 R262K vs 2B37v2,85%
same,7-EFC O-deethylation kcat,2B37v2 R262K [11]; enzyme 2B37v2 R262K,2.0 ± 0.1 min^−^1
same,Km,"2B37v2 R262K [11]; read-out: 7-EFC O-deethylation KM, enzyme 2B37v2 R262K",20.3 ± 2.8 µM
same,7-EFC O-deethylation kcat,2B36v1 [12],3.3 ± 1.0 min^−^1
same,Km,2B36v1 [12]; [27],18.3 ± 7 µM
same,kcat for 7-EFC-O-deethylation greater than that of 2B1,2B37v2 [13]; 2B37v2 vs 2B1,2 fold
same,7-EFC O-deethylation kcat,2B37v2 [13]; enzyme 2B37v2,14.5 ± 8.3 min^−^1
same,Km,"2B37v2 [13]; read-out: 7-EFC O-deethylation KM, enzyme 2B37v2",20 ± 4.2 µM
same,O-dealkylation products,2B35v1 [14],not detected
same,decrease in 7-EFC kcat,2B37v1 K262R [15]; 2B37v1 K262R vs 2B37v1,~ 45%
same,reduction of 7-EFC catalytic efficiency,2B37v1 K262R [15]; 2B37v1 K262R vs 2B37v1,~ 35%
same,7-EFC O-deethylation kcat,2B37v1 K262R [15]; enzyme 2B37v1 K262R,5.4 ± 0.2 min^−^1
same,Km,"2B37v1 K262R [15]; read-out: 7-EFC O-deethylation KM, enzyme 2B37v1 K262R",19 ± 2.3 µM
same,7-EFC O-deethylation kcat,2B37v2 V114I [16],6.3 ± 1.9 min^−^1
same,Km,2B37v2 V114I [16]; [27],120 ± 2 µM
same,7-EFC O-deethylation kcat,2B37v2 V480L [17],22.3 ± 2.0 min^−^1
same,Km,2B37v2 V480L [17]; [27],23.9 ± 3.6 µM
same,7-EFC KM lower than 2B1,2B37v1 [18]; 2B37v1 vs 2B1,~ 25%
same,7-EFC catalytic efficiency higher than for 2B1,2B37v1 [18]; 2B37v1 vs 2B1,~ 1.8 fold
same,7-EFC kcat higher than that for 2B1,2B37v1 [18]; 2B37v1 vs 2B1,~ 1.4 fold
same,kcat for 7-EFC-O-deethylation greater than that of 2B1,2B37v1 [18]; 2B37v1 vs 2B1,~ 50%
same,7-EFC O-deethylation kcat,2B37v1 [18]; enzyme 2B37v1,10.0 ± 0.3 min^−^1
same,Km,"2B37v1 [18]; read-out: 7-EFC O-deethylation KM, enzyme 2B37v1",23.5 ± 2 µM
same,7-EFC O-deethylation kcat,2B37v2 V114I/V480L,20.8 ± 2.8 min^−^1
same,Km,2B37v2 V114I/V480L; [27],32.5 ± 4.4 µM
COC(=O)[C@H](c1ccccc1Cl)N1CCc2sccc2C1 [clopidogrel],KS,human 2B6,low micromolar
same,maximal increase in HSP450 content upon binding,human 2B6,2.6%
CN[C@H]1CC[C@@H](c2ccc(Cl)c(Cl)c2)c2ccccc21 [sertraline],maximal increase in HSP450 content upon binding,human 2B6,0.8%
Clc1ccccc1CN1CCc2sccc2C1 [ticlopidine],KS,human 2B6,low micromolar
same,maximal increase in HSP450 content upon binding,human 2B6,2.3%
(+)-α-pinene,Kd,2B37v1 [19],9330 ± 760 nM
same,Kd,2B36v1 [20],580 ± 40 nM
same,log P,[21],4.44
same,Kd,2B37v2 [22],910 ± 70 nM
same,Kd,2B35v1 [23],1270 ± 490 nM
same,(+)-α-pinene spectral binding %HSP450 Max Δ,"rat 2B1 [24]; maximum change in high-spin P450 content, enzyme 2B1",48.7 ± 1.3%
same,difference spectra type induced,"rat 2B1 [24]; peak ~388 nm, trough ~420 nm, represented with 2B1, seen with each enzyme",Type I
same,Kd,"rat 2B1 [24]; read-out: (+)-α-pinene spectral binding KS, enzyme 2B1, 25 °C",870 ± 80 nM
rat 2B1 (Rattus norvegicus; E2A/G22K/H23K/K25S/N29K/P24T/R27K),Km,[25],32.4 ± 4.9 µM
same,kcat,[25],0.115 ± 0.02 s⁻¹
same,kcat/Km,[25],3500 M⁻¹ s⁻¹
